Compounds with a hit are over-represented: about 2.2% of the library has one in this group of screens.
UBC13 inh – human UBC13 polyubiquitination inhibition | UBC13 polyubiquitin chain formation, TR-FRET | inhibition, % at 20 µM | 330,000 tested, 0.47% active; in the data active means inhibition above about 45%, passing the limit was not always enough; inconclusive means no clear call, values can overlap the other calls
Target sequence (P61088 whole entry, looked up): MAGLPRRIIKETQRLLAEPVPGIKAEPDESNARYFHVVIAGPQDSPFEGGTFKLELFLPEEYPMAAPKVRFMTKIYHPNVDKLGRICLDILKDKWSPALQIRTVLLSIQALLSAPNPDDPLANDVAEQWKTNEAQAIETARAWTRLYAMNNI
GSTO1 counter – GSTO1 inhibition, counter-screen for RBBP9 inhibitors; recombinant GSTO1, activity-based probe fluorescence polarization; 300,000 tested, 1.1% active; inhibition, % at 5.96 µM;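 active means inhibition above the campaign mean inhibition plus 3 SD, cut at about 35% in these data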
Apaf-1 inh – blocks human Apaf-1 apoptosome activity. reconstituted apoptosome caspase-3 activity, DEVD-Rh110 fluorescence. 330,000 tested, 0.71% active. inhibition, % at 20 µM; active means inhibition of at least 40% at 20 µM
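Assay system: Apoptosome proteins | Medium: pH 7.5 Hepes buffer with CHAPS, BSA, DTT | Also added: Cytochrome c and DEVD-Rh110 substrate | Times: 30 min plus 50 min, RT | Detection: Rhodamine 110 fluorescence at Ex 480/Em 540 nm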
PAD4 inh – inhibitors of human PAD4; recombinant PAD4, RCA probe fluorescence polarization; 330,000 tested, 0.41% active; inhibition, % at 6.36 µM; Q9UM07;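 active means percent inhibition above a cutoff equal to the mean of all tested compounds plus 3 SD, cut at about 15% in these data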
Rin1 Abl inh – blocks binding of human Rin1 to Abl; P00519+Q13671; TR-FRET Rin1/Abl binding, biochemical; inhibition, % at 7.35 µM; 360,000 tested, 0.4% active; AID 588664; in the data active means inhibition above about 5%, passing the limit was not always enough
SUMO HTRF inh – inhibitors of human SUMOylation (UBC9) | P63279 | HTRF SUMOylation assay, SAE1/SAE2 + UBC9, in vitro | inhibition, % at 35 µM | 290,000 tested, 0.36% active | AID 2006; in the data active means inhibition above about 50%, passing the limit was not always enough; inconclusive means no clear call, values can overlap the other calls
Target sequence (P63279 whole entry, looked up): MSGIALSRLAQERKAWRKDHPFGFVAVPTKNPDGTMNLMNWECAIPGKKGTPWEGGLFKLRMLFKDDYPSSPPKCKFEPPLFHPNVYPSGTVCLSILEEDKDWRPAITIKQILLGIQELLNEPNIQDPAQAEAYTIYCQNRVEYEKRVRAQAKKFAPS
Casp3 UBC13 ctr – inhibits human caspase-3 in UBC13 counter-screen; shares compounds with UBC13 inh; Recombinant caspase-3, Caspase-Glo 3/7 luminescence, 60 min; inhibition, % at 20 µM; 1,400 tested, 4% active; AID 488856;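 active means mean inhibition across replicates above about 26%, limit read from the data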
Target sequence (P42574 whole entry, looked up): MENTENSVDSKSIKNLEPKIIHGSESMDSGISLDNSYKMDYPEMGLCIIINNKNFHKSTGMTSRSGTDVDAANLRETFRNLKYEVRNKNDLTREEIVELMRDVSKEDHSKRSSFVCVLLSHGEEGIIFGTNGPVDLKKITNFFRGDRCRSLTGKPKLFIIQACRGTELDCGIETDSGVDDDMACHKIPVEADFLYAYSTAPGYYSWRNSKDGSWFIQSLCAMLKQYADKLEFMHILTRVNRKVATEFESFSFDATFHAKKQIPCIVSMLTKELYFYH
UBC13 confirm – human UBC13 polyubiquitin inhibition, confirmed. inhibition, % at 10 µM. shares compounds with UBC13 inh. AID 488859. 1,400 tested, 68% active. UBC13 polyubiquitination, TR-FRET, biochemical; in the data active means inhibition above about 45%; inconclusive means no clear call, values can overlap the other calls
Numbers stand for hits.

COc1c(Cl)cc(C(=O)Nc2cccnc2)cc1Cl was read as Rin1 Abl inh inactive.
O=C(CSc1nc2ccsc2c(=O)n1Cc1ccccc1)NCc1ccco1 was read as UBC13 inh 50.3, GSTO1 counter inactive, Apaf-1 inh inactive, PAD4 inh inactive, Rin1 Abl inh inactive, SUMO HTRF inh inactive, Casp3 UBC13 ctr inactive and UBC13 confirm 67.6.
For O=C1c2cccc3cccc(c23)C(=O)N1CC1CCN(CC(O)COCc2ccc3c(c2)OCO3)CC1 (configuration not stated) the results were UBC13 inh 95, GSTO1 counter inactive, Apaf-1 inh inactive, PAD4 inh inactive, Rin1 Abl inh inactive, SUMO HTRF inh inactive, Casp3 UBC13 ctr inactive and UBC13 confirm 103.
Cn1c(SCC(=O)N/N=C/C=C\c2ccco2)nc2ccccc21 was read as UBC13 inh inactive, GSTO1 counter inactive, Apaf-1 inh inactive, PAD4 inh inactive, Rin1 Abl inh inactive and SUMO HTRF inh inactive.
COc1cc(-c2cc(=O)c3c(O)c(OC)c(OC)cc3o2)cc(OC)c1O was read as UBC13 inh 49.4, GSTO1 counter inactive, Apaf-1 inh inactive, PAD4 inh inactive, Rin1 Abl inh inactive, SUMO HTRF inh inactive, Casp3 UBC13 ctr inactive and UBC13 confirm inactive.
COc1ccc(-c2c(-c3cc(OC)cc(OC)c3)n(C)c3ccc(Br)cc23)cc1 was read as UBC13 inh 48, Apaf-1 inh inactive, PAD4 inh inactive, Rin1 Abl inh inactive, Casp3 UBC13 ctr inactive and UBC13 confirm inactive.
Screening OC[C@@H]1CN(Cc2ccncc2)C[C@H](n2cnc3c(NCc4ccco4)ncnc32)O1 returned Rin1 Abl inh inactive.
Screening COc1cccc(NC(=O)CSc2nc3ccccc3c(=O)n2Cc2cccs2)c1 returned UBC13 inh 61, GSTO1 counter inactive, Apaf-1 inh inactive, PAD4 inh inactive, Rin1 Abl inh inactive, SUMO HTRF inh inactive, Casp3 UBC13 ctr inactive and UBC13 confirm 58.
Oc1ccc(C2=NNC(=NCc3ccc4c(c3)OCO4)SC2)c(O)c1 was read as UBC13 inh 45, GSTO1 counter inactive, Apaf-1 inh inactive, PAD4 inh inactive, Rin1 Abl inh inactive, SUMO HTRF inh inactive, Casp3 UBC13 ctr inactive and UBC13 confirm 72.
COc1ccc(NC(=O)CSc2nc3ccsc3c(=O)n2CCCCCC(=O)O)cc1 was read as UBC13 inh 62, GSTO1 counter inactive, Apaf-1 inh inactive, PAD4 inh inactive, Rin1 Abl inh inactive, SUMO HTRF inh inactive, Casp3 UBC13 ctr inactive and UBC13 confirm 79.
`COc1ccc(-c2cc(=O)c3c(O)c(OC)c(O)cc3o2)cc1` gave UBC13 inh inactive, GSTO1 counter inactive, Apaf-1 inh inactive, PAD4 inh inactive, Rin1 Abl inh inactive and SUMO HTRF inh inactive.
`Cc1ccc(C)c(C(O)c2ncc(-c3ccc(C(F)(F)F)cc3)[nH]2)c1` (configuration not stated) gave Rin1 Abl inh inactive.
Screening C#CCOCCOCCOCCNc1nc(N2CCN(C(=O)[C@H](CCCCN)n3cc([C@@H](N)C(C)CC)nn3)CC2)nc(N2CCN(C(=O)[C@H](Cc3ccc(O)cc3)n3cc([C@@H](N)CC(C)C)nn3)CC2)n1 (some centres not stated) returned UBC13 inh 57.4, GSTO1 counter inactive, Apaf-1 inh inactive, PAD4 inh inactive, Rin1 Abl inh inactive, SUMO HTRF inh inactive, Casp3 UBC13 ctr inactive and UBC13 confirm inactive.
For CN1CCCC(C(=O)Nc2cccc(Cl)c2)CC1 (configuration not stated) the results were Rin1 Abl inh inactive.
For Cc1[nH]n(-c2ccccc2)c(=O)c1-c1ccc(Cl)cc1 the results were UBC13 inh inactive, GSTO1 counter inactive, Apaf-1 inh inactive, PAD4 inh inactive, Rin1 Abl inh inactive and SUMO HTRF inh inactive.
COC(=O)[C@@]1(C)[C@H]2C(=O)N(Cc3ccccc3)C(=O)[C@H]2[C@H]2CN=C(SCc3ccc(C)cc3)N21 was read as Apaf-1 inh inactive, PAD4 inh inactive and Rin1 Abl inh inactive.
`CN(c1ccccc1)c1cc(Br)nc(Br)c1` gave UBC13 inh inactive, GSTO1 counter inactive, Apaf-1 inh inactive, PAD4 inh inactive and Rin1 Abl inh inactive.
For C=CCn1c(SCC(=O)NC2CC2)nnc1C1CC1 the results were UBC13 inh inactive, GSTO1 counter inactive, Apaf-1 inh inactive, PAD4 inh inactive, Rin1 Abl inh inactive and SUMO HTRF inh inactive.
`COc1ccc(-c2cc(C3CCN(c4cc(Cl)nc(N)n4)CC3)[nH]n2)cc1` gave UBC13 inh 46, GSTO1 counter inactive, Apaf-1 inh inactive, PAD4 inh inactive, Rin1 Abl inh inactive, SUMO HTRF inh inactive, Casp3 UBC13 ctr inactive and UBC13 confirm 46.
COc1ccc(C(C)(C)C)cc1NC(=O)C1=CC=CN2CCS(=O)(=O)N=C12 was read as UBC13 inh 50, Apaf-1 inh inactive, PAD4 inh inactive, Rin1 Abl inh inactive, Casp3 UBC13 ctr inactive and UBC13 confirm inactive.
`C[C@H](CO)N1C[C@H](C)[C@@H](CN(C)Cc2ccc3c(c2)OCCN3C)OCc2cnnn2CCCC1=O` gave Rin1 Abl inh inactive.
`O=C(N/C(=C/c1ccc(F)cc1)C(=O)N1CCCCC1)c1ccco1` gave UBC13 inh inactive, GSTO1 counter inactive, Apaf-1 inh inactive, PAD4 inh inactive, Rin1 Abl inh inactive and SUMO HTRF inh inactive.
For COc1cc2sc(-c3ccc(S(C)(=O)=O)cc3)c(C(=O)NCc3ccc(C)o3)c2cc1OC the results were UBC13 inh 46, Apaf-1 inh inactive, PAD4 inh inactive, Rin1 Abl inh inactive, Casp3 UBC13 ctr inactive and UBC13 confirm inactive.
